From ChEMBL document CHEMBL1158468, “Synthesis, structure-activity relationships, and in vivo evaluation of N3-phenylpyrazinones as novel corticotropin-releasing factor-1 (CRF1) receptor antagonists” (J Med Chem, 2009)
Activity calls are given as the source filed them. The rule behind the calls is not given here.

Tests used:
[1] = molecular target: T1, Corticotropin-releasing factor receptor 1 (Rattus norvegicus, UniProt P35353); assay: Displacement of [125I]Tyr-ovine-CRF from CRF1 receptor in rat frontal cortex homogenate by gamma counting; assay type: tissue-based
T1 sequence (P35353 whole entry): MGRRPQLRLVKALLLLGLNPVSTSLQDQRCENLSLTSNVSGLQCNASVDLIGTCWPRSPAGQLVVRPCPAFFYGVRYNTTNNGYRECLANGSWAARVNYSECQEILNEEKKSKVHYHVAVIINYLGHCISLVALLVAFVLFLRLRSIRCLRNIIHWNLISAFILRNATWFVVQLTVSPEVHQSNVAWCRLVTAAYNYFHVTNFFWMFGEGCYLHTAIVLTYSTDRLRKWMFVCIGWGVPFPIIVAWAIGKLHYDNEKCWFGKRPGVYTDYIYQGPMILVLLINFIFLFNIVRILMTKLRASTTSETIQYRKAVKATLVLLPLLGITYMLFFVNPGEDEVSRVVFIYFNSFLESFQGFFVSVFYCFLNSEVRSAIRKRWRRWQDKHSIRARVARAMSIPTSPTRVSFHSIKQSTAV
In short: (§1)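 Washed homogenates of frozen rat frontal cortex (CRF1, 25 μg/well) or porcine choroid plexus (CRF2, 10 μg/well) in 50 mM Hepes pH 7.0, 10 mM MgCl2, 2 mM EGTA, protease inhibitors, 0.005% Triton X-100. Ligand 150 pM 125I-ovine-CRF (CRF1) or 100 pM 125I-sauvagine (CRF2). Incubation 2 h at 21 °C, then filtration and gamma counting. Nonspecific binding: 1 μM CRF1 reference antagonist or 1 μM α-helical CRF(9-41). IC50 from 5- or 10-point curves by nonlinear regression.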

[2] = (§2) Displacement of [125I]sauvagine from CRF2 receptor in pig choroid plexus homogenate by gamma counting; assay type: tissue-based, Sus scrofa; in short: as §1
[3] = species on record: Sus scrofa; assay: as §2; assay type: tissue-based; in short: as §1
[4] = Octanol-water partition coefficient, log D at pH 7.4; assay type: physicochemical
[5] = molecular target: T2, Corticotropin-releasing factor receptor 1 (Homo sapiens, UniProt P34998); assay: Antagonist activity at CRF1 receptor in human Y79 cells assessed as inhibition of CRF-stimulated cAMP production by HTRF method
T2 sequence (P34998 whole entry): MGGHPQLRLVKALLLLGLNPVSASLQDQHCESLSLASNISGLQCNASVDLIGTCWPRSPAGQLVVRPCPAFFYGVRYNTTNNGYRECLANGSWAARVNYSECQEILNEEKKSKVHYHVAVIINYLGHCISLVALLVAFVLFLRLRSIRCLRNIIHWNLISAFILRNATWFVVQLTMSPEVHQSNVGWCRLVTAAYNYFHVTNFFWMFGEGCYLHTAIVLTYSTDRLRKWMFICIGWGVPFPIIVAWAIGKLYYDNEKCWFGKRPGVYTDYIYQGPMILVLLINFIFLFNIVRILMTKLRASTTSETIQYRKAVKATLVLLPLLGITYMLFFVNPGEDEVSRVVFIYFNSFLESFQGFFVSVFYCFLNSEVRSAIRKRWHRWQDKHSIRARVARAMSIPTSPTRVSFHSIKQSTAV

[6] = Clearance in Sprague-Dawley rat at 2 mg/kg, iv; assay type: ADME, organism-based; set-up: dose 2 mg/kg, route intravenous; conditions: in vivo
In short: (§3)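 Male Sprague-Dawley rats; iv 2 mg/kg in PEG:ethanol 90:10 (v/v) at 1 mL/kg, or oral 10 mg/kg as 1% Tween 80 in 0.5% methylcellulose suspension at 3 mL/kg; n = 3 per route. Jugular catheter blood taken to 24 h postdose. Plasma was protein-precipitated with acetonitrile and assayed by LC/MS/MS.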

[7] = Volume of distribution at steady state in Sprague-Dawley rat at 2 mg/kg, iv; assay type: ADME, organism-based; set-up: dose 2 mg/kg, route intravenous; conditions: in vivo, read-out: Vdss; in short: as §3
[8] = Half life in Sprague-Dawley rat at 2 mg/kg, iv; assay type: ADME, organism-based; set-up: dose 2 mg/kg, route intravenous; conditions: in vivo; in short: as §3
[9] = AUC in Sprague-Dawley rat at 10 mg/kg, po; assay type: ADME, organism-based; set-up: dose 10 mg/kg, route oral; conditions: plasma; in short: as §3
[10] = Cmax in Sprague-Dawley rat at 10 mg/kg, po; assay type: ADME, organism-based; set-up: dose 10 mg/kg, route oral; conditions: in vivo; in short: as §3
[11] = Oral bioavailability in Sprague-Dawley rat at 10 mg/kg; assay type: ADME, organism-based; conditions: in vivo; in short: as §3
[12] = system: Rattus norvegicus; assay: Hepatic blood flow in Sprague-Dawley rat at 2 mg/kg, iv; assay type: ADME, organism-based, Liver; set-up: dose 2 mg/kg, route intravenous; conditions: in vivo
[13] = Clearance in cynomolgus monkey at 2 mg/kg, iv; assay type: ADME, organism-based, Macaca fascicularis; set-up: dose 2 mg/kg, route intravenous; conditions: in vivo
In short: (§4)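 Cynomolgus monkeys, n = 3 per route. Iv dose 2 mg/kg in PEG:ethanol 90:10 (v/v), 1 mL/kg, sampled from jugular vein. Oral dose 10 mg/kg as suspension in 1% Tween in 0.5% methylcellulose, 3 mL/kg, sampled from femoral vein. Sampling to 24 h; plasma measured by LC/MS/MS.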

[14] = Volume of distribution at steady state in cynomolgus monkey at 2 mg/kg, iv; assay type: ADME, organism-based, Macaca fascicularis; set-up: dose 2 mg/kg, route intravenous; conditions: in vivo, read-out: Vdss; in short: as §4
[15] = Half life in cynomolgus monkey at 2 mg/kg, iv; assay type: ADME, organism-based, Macaca fascicularis; set-up: dose 2 mg/kg, route intravenous; conditions: in vivo; in short: as §4
[16] = AUC in cynomolgus monkey at 10 mg/kg, po; assay type: ADME, organism-based, Macaca fascicularis; set-up: dose 10 mg/kg, route oral; conditions: plasma; in short: as §4
[17] = Cmax in cynomolgus monkey at 10 mg/kg, po; assay type: ADME, organism-based, Macaca fascicularis; set-up: dose 10 mg/kg, route oral; conditions: in vivo; in short: as §4
[18] = Oral bioavailability in cynomolgus monkey at 10 mg/kg; assay type: ADME, organism-based, Macaca fascicularis; conditions: in vivo; in short: as §4
[19] = system: Rattus norvegicus; assay: Plasma concentration in Sprague-Dawley rat at 1 mg/kg, po; assay type: ADME, organism-based; set-up: dose 1 mg/kg, route oral; conditions: in vivo
[20] = system: Rattus norvegicus; assay: Plasma concentration in Sprague-Dawley rat at 3 mg/kg, po; assay type: ADME, organism-based; set-up: dose 3 mg/kg, route oral; conditions: in vivo
[21] = system: Rattus norvegicus; assay: Plasma concentration in Sprague-Dawley rat at 10 mg/kg, po; assay type: ADME, organism-based; set-up: dose 10 mg/kg, route oral; conditions: in vivo
[22] = system: Rattus norvegicus; assay: Free plasma concentration in Sprague-Dawley rat at 1 mg/kg, po; assay type: ADME, organism-based; set-up: dose 1 mg/kg, route oral; conditions: in vivo
[23] = system: Rattus norvegicus; assay: Free plasma concentration in Sprague-Dawley rat at 3 mg/kg, po; assay type: ADME, organism-based; set-up: dose 3 mg/kg, route oral; conditions: in vivo
[24] = system: Rattus norvegicus; assay: Free plasma concentration in Sprague-Dawley rat at 10 mg/kg, po; assay type: ADME, organism-based; set-up: dose 10 mg/kg, route oral; conditions: in vivo
[25] = Unbound fraction in rat plasma after 3 hrs by equilibrium dialysis method; assay type: ADME, cell-free
In short: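 Rat plasma spiked with compound, then equilibrium-dialysed against isotonic phosphate buffer for 3 h at 37 °C. Compound in the plasma and buffer samples was quantified by LC/MS/MS after acetonitrile protein precipitation with internal standard. Unbound fraction was taken as the buffer-to-plasma concentration ratio.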

[26] = system: Rattus norvegicus; assay: Ex vivo displacement of [125I-Tyro]-sauvagine from CRF1 receptor in Sprague-Dawley rat parietal cortex at 1 mg/kg, po by autoradiography; assay type: functional
In short: (§5)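 Brains from orally dosed rats taken after the defensive withdrawal test. 20 μm cryostat sections preincubated 1 min, then incubated 20 min at 22–24 °C with 0.15–0.20 nM [125I-Tyro]sauvagine in 50 mM HEPES pH 7.2 buffer. Nonspecific binding from vehicle sections with 1 μM reference CRF1 antagonist. Parietal cortex occupancy read by autoradiography and computed relative to vehicle specific binding.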

[27] = system: Rattus norvegicus; assay: Ex vivo displacement of [125I-Tyro]-sauvagine from CRF1 receptor in Sprague-Dawley rat parietal cortex at 3 mg/kg, po by autoradiography; assay type: functional; in short: as §5
[28] = system: Rattus norvegicus; assay: Ex vivo displacement of [125I-Tyro]-sauvagine from CRF1 receptor in Sprague-Dawley rat parietal cortex at 10 mg/kg, po by autoradiography; assay type: functional; in short: as §5
[29] = system: Rattus norvegicus; assay: Anxiolytic activity in Sprague-Dawley rat assessed as decrease in latency to exit dark chamber at 1 mg/kg, po after 1 hr by defensive withdrawal test; assay type: functional; set-up: scale not given: the % may be the effect or the level left
In short: (§6)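 Male Sprague-Dawley rats (180–300 g), dosed po 1 h before testing in 0.25% methylcellulose suspension (bead-milled), 2 mL/kg. Blind observer recorded the latency to leave a dark chamber placed in an illuminated open field (all four paws out) over 15 min. ANOVA with Fisher's LSD, p < 0.05.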

[30] = system: Rattus norvegicus; assay: Anxiolytic activity in Sprague-Dawley rat assessed as decrease in latency to exit dark chamber at 3 mg/kg, po after 1 hr by defensive withdrawal test; assay type: functional; set-up: scale not given: the % may be the effect or the level left; in short: as §6
[31] = system: Rattus norvegicus; assay: Anxiolytic activity in Sprague-Dawley rat assessed as decrease in latency to exit dark chamber at 10 mg/kg, po after 1 hr by defensive withdrawal test; assay type: functional; set-up: scale not given: the % may be the effect or the level left; in short: as §6
[32] = system: Rattus norvegicus; assay: Anxiolytic activity in po dosed Sprague-Dawley rat assessed as minimal effective dose by defensive withdrawal test; assay type: functional; conditions: read-out: MED; in short: as §6

COC[C@@H](C1CC1)n1cc(Cl)nc(Nc2cc(C)c(OC)cc2C)c1=O
IC50 [1]: 0.26 nM
IC50 [2]: > 10 µM
Activity [3]: inactive
logD [4]: 4.35
IC50 [5]: 1.9 nM
clearance [6]: 170 mL/min/kg
Vd [7]: 97 L/kg
half-life [8]: 1080 min
AUC [9]: 0.36 µM·h
Cmax [10]: 52 nM
bioavailability [11]: 14%
QH [12]: 55 mL/min/kg
clearance [13]: 21 mL/min/kg
Vd [14]: 7.7 L/kg
half-life [15]: 558 min
AUC [16]: 0.41 µM·h
Cmax [17]: 32 nM
bioavailability [18]: 2%
concentration [19]: 4.9 nM
concentration [20]: 14 nM
concentration [21]: 76 nM
Cp(f) [22]: 0.1 nM
Cp(f) [23]: 0.29 nM
Cp(f) [24]: 1.6 nM
fraction unbound at 3 h [25]: 0.021
Activity [26]: 37%
Activity [27]: 72%
Activity [28]: 94%
Activity [29]: <5%
Activity [30]: 60%
Activity [31]: 65%
minimal effective dose [32]: 3 mg/kg

COCC(COC)n1cc(Cl)nc(Nc2cc(C)c(OC)cc2C)c1=O
IC50 [1]: 2.1 nM

COC[C@H](C1CC1)n1cc(Cl)nc(Nc2cc(C)c(OC)cc2C)c1=O
IC50 [1]: 0.29 nM
IC50 [2]: > 10 µM

COc1cc(Cl)c2c(c1)CCN2c1nc(Cl)cn([C@H](C)C2CC2)c1=O
IC50 [1]: 0.62 nM

CC[C@H](C1CC1)n1cc(Cl)nc(N(CC)c2cc(C)c(C)cc2C)c1=O
IC50 [1]: 1.5 nM

COc1cc(C)c(Nc2nc(Cl)cn([C@H](C)C3CC3)c2=O)cc1C
IC50 [1]: 0.42 nM

CCc1cn([C@H](C)C2CC2)c(=O)c(Nc2ccc(OC)nc2C(F)(F)F)n1
IC50 [1]: 180 nM

CCC(CC)Cn1cc(Cl)nc(Nc2cc(C)c(OC)cc2C)c1=O
IC50 [1]: 76 nM

COC[C@H](C)n1cc(Cl)nc(Nc2cc(C)c(OC)cc2C)c1=O
IC50 [1]: 5.8 nM

CCCC(CCC)n1cc(Cl)nc(Nc2c(C)cc(C)cc2C)c1=O
IC50 [1]: 2.4 nM

CC[C@H](COC)n1cc(Cl)nc(Nc2c(C)cc(C)cc2C)c1=O
IC50 [1]: 1.4 nM

CC[C@H](COC)n1cc(Cl)nc(Nc2cc(C)c(OC)cc2C)c1=O
IC50 [1]: 0.59 nM

COc1ccc(Nc2nc(Cl)cn([C@H](C)C3CC3)c2=O)c(C(F)(F)F)n1
IC50 [1]: 1.8 nM
